Furin inh: inhibitors of human furin. P09958. purified furin, fluorogenic substrate cleavage. inhibition, % at 20 µM or 30 µM. hit rate 0.061% among 220,000. AID 463115; in the data active means inhibition above about 25%
RBBP9 inh: human RBBP9 hydrolase inhibition | hit rate 0.2% among 220,000 | recombinant RBBP9, FP-Rh probe fluorescence polarization | inhibition, % at 7.94 µM | O75884;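 active means inhibition above the campaign mean of all tested compounds plus 3 SD, cut at about 14% in these data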
Target sequence (O75884 whole entry, looked up): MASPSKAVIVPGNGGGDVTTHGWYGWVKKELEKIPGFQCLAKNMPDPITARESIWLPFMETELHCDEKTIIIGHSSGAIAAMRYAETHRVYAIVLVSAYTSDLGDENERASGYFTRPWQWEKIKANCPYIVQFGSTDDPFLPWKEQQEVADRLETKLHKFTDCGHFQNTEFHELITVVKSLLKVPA
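System: RBBP9 protein | Quantity: 2.5 µM RBBP9 dispensing solution, before mixing | Reagent: FP-Rh probe, 375 nM dispensing solution | Timing: Enzyme-compound preincubation 30 min, then probe labeling 45 min, 25 °C | Measured by: Fluorescence polarization | Read-out: % inhibition | Replication: One well per compound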
Calpain2 inh: blocks pig calpain II enzyme activity | purified calpain II, fluorogenic peptide substrate, 30 min | inhibition, % at 16 µM | hit rate 0.37% among 220,000 | AID 1236;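 active means inhibition above about 50%, limit read from the data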
NCF1 inh: p47phox (human) inhibition | P14598 | p47phox/p22phox peptide binding, fluorescence polarization, 2 h | inhibition, % at 24.7 µM | hit rate 0.53% among 220,000 | AID 1274;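 active means inhibition above about 30%, limit read from the data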
Each line names hits and unclear results; the compound was inactive in the other large screens. A selection: hits, their analogues and other compounds. The true share with any hit is near 1.1%.

O=c1oc2ccccc2n1CCCCCn1c(=O)oc2ccccc21	none
CCOc1ccc(C(=O)Nc2cc(C)on2)cc1	none
O=C(CCC1CCCCC1)Nc1ccc(C(=O)c2ccncc2)cc1	Calpain2 inh 51
O=C(CN(Cc1ccco1)S(=O)(=O)c1ccccc1)N/N=C/c1ccccc1C(=O)O	none
Cc1cc(NC(=O)CN(C)C)c([N+](=O)[O-])cc1C	none
COc1cc2cc(C(=O)O)n(C)c2c(OC)c1OC	NCF1 inh 60
Cc1ccc2nc(/C(C#N)=N/O)[nH]c2c1	none
CCOC(=O)c1ccc(NC(=O)Cn2c(-c3nonc3N)nc3ccccc32)cc1	Calpain2 inh 59
CCOC(=O)c1c(C)[nH]c(C)c1C(=O)COC(=O)c1ccc(OC)c(OC)c1	none
O=S(=O)(Nc1ccc(-n2cccc2)cc1)c1ccc(Cl)c(Cl)c1	none
CCCCn1c(-c2csc3c2CCCC3)n[nH]c1=S	none
CCOC(=O)c1cnc(-n2nc(C)cc2C)nc1Nc1ccc(OC)cc1	Calpain2 inh 53.8
CCC1=C(OC(=O)N(CC)CC)N2C(=O)OC(=NCCc3c[nH]c4ccccc34)[C@]2(Cc2ccccc2)[C@H]2C1=CC[C@H]1C(=O)NC(=O)[C@H]12	none (no result: RBBP9 inh)
COCCN(C(=O)CCc1ccccc1OC)c1nnc(-c2cccnc2)s1	none
Cc1nn(CC(=O)Nc2ccc3c(c2)oc2ccccc23)c(=O)c2ccccc12	NCF1 inh 38.6
O=C(NCc1ccc(F)cc1)Nc1cccc(Cl)c1	none
O=C1Nc2ccc(F)cc2C12Nc1ccccc1-c1nnc(SCc3ccccc3F)nc1O2 (stereo not drawn)	NCF1 inh 43.2
Cc1nc(COC(=O)c2cc(O)c3ccccc3c2O)cs1	NCF1 inh 49.4
O=C(O)CCN1C(=O)/C(=C\c2cccc(OCC(=O)Nc3ccc(Cl)cc3)c2)SC1=S	none
O=C1C2CCCCC2C(=O)N1c1ccc(NC2CCCCC2)c([N+](=O)[O-])c1 (stereo not drawn)	Calpain2 inh 61
O=C(NNC(=O)c1ccc2ncccc2c1)c1ccc(Cl)cc1	none
O=C(CSc1nnc(-c2ccccc2)n1-c1ccccc1)c1cccs1	NCF1 inh 35.4
CC(C)(C)OC(=O)N1CCC(c2cc(-c3cccs3)n[nH]2)CC1	none
C#CCOCCOCCOCCNc1nc(N2CCN(C(=O)[C@H](CCCCN)n3cc(CCCC)nn3)CC2)nc(N2CCN(C(=O)[C@H](Cc3ccc(O)cc3)n3cc(CCO)nn3)CC2)n1	NCF1 inh 63
COc1ccc(-c2c(C(F)(F)F)nn(C)c2NC(C)=O)cc1	none
O=C(Cc1ccc(F)cc1)N(c1ccc(F)cc1)C1C=CS(=O)(=O)C1 (stereo not drawn)	NCF1 inh 35.1
Cc1[nH]c2ccccc2c1CCN(Cc1cccnc1)C(=S)Nc1ccc(F)cc1	Calpain2 inh 64
COc1ccccc1-n1cnc2c(c1=O)c1nc3ccccc3nc1n2-c1ccc(C)c(C)c1	NCF1 inh 34.6
O=C(CSc1nnc(Nc2ccccc2)s1)NN1C(=O)NC2(CCCCC2)C1=O	none
O=c1c2ccccc2sn1-c1cc(S(=O)(=O)N2CCOCC2)ccc1N1CCOCC1	RBBP9 inh 45, NCF1 inh 74
CCN1CCN(C2=CC3=CC(=C(C#N)C#N)CCC3CC2)CC1 (stereo not drawn)	Furin inh 28, Calpain2 inh 61
CCOc1cc(/C=N/NC(=O)CCc2n[nH]c(=O)[nH]c2=O)ccc1O	none
CCN1CCN(Cc2ccc(NC(=O)c3ccc(C)c(NC(=O)c4ccc5n[nH]nc5c4)c3)cc2C(F)(F)F)CC1	none (no result: RBBP9 inh)
O=C(CCNc1n[nH]c(=O)[nH]c1=O)N/N=C\c1cccc(OCc2ccccc2)c1	none
O=S(=O)(c1cccc(F)c1)N1CCCN(c2ccc(C(F)(F)F)cn2)CC1	none
O=C(Nc1ccccc1C(F)(F)F)c1c(F)cccc1Cl	none
CC(C)(C)c1ccc(OCC(=O)N/N=C/c2ccsc2)cc1	none
Cc1cncn1CCc1nc2c3ccccc3nc(SCC(=O)Nc3cccc(Cl)c3)n2n1	NCF1 inh 50
O=C(OCc1nnc(-c2ccccc2)o1)c1ccco1	none
CCCCn1c(-c2csc3c2CCC(C)C3)n[nH]c1=S (stereo not drawn)	Calpain2 inh 66
Cc1c(Cl)cccc1N1CC(C(=O)Nc2nccs2)CC1=O (stereo not drawn)	NCF1 inh active
COc1ccc(C(=O)N2c3cc4c(cc3C(C)=CC2(C)C)OCO4)cc1	Calpain2 inh 52
CCOC(=O)Cn1c(C)cc(=O)c2cccc(C)c21	none
Cc1noc(C)c1C(=O)N1CCCc2ccccc21	NCF1 inh 53
COc1cccc2c1C(=O)c1c(O)c3c(c(O)c1C2=O)C[C@@](O)(C(C)=O)C[C@@H]3O[C@H]1C[C@H](N)[C@H](O)[C@H](C)O1	RBBP9 inh 27
OC(Cn1cncn1)(c1ccccc1)c1ccccc1	none
CCOC(=O)COc1cc(N2C(=O)CSCC2=O)c(Cl)cc1Cl	none

Assay outcomes (PubChem BioAssay)
